As usually defined, the inhibition is the percentage by which the read-out fell short of the control.

In assay [1] the target is T1, Cathepsin L2 (Homo sapiens) (UniProt O60911).
T1 sequence (whole entry): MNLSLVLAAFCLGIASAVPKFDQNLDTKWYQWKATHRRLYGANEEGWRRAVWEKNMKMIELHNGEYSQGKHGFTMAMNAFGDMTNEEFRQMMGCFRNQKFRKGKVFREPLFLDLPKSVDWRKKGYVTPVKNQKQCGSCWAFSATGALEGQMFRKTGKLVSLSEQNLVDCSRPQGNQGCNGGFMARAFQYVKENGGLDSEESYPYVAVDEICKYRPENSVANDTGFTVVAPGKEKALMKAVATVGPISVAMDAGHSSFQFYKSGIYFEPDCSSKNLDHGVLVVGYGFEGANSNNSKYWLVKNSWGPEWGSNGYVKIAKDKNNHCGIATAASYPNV
The assay is described as follows: Inhibition of Cathepsin V assessed as second-order inactivation rate constant by spectrofluorometry. In short, it runs like this:
(§1)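 Continuous assay: substrate Cbz-Phe-Arg-AMC kept 10-fold below KM, with varying inhibitor concentrations, in enzyme-specific buffer (cathepsin S: phosphate pH 6.5, 2.5 mmol L⁻¹ EDTA; cathepsin V: acetate pH 5.5, 2.5 mmol L⁻¹ EDTA). AMC fluorescence ex 380/em 460 nm. Progress curves fit to P = (vz/kobs)[1−exp(−kobs·t)] + d to obtain kobs.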

The target in assay [2] is Cathepsin S (Homo sapiens) (UniProt P25774). The assay can be described thus: Inhibition of Cathepsin S assessed as second-order inactivation rate constant by spectrofluorometry. Also on record: unit not given here. The procedure, abridged: as §1
Assay [3] addresses T1, Cathepsin L2 (Homo sapiens). The assay is described as follows: Inhibition of Cathepsin V at 1 umol/L for 2 mins by spectrofluorometry. The procedure, abridged: (§2)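 Enzyme pre-incubated with inhibitor (1 µmol L⁻¹) for 2 min at 37 °C in enzyme-specific buffer (cathepsin S: 50 mmol L⁻¹ sodium phosphate pH 6.5, 2.5 mmol L⁻¹ EDTA; cathepsin V: 50 mmol L⁻¹ sodium acetate pH 5.5, 2.5 mmol L⁻¹ EDTA). Then Cbz-Phe-Arg-AMC (1 µmol L⁻¹) added; fluorescence ex 380/em 460 nm. Residual activity as percentage of uninhibited control; triplicate.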

In assay [4] the target is Cathepsin S (Homo sapiens) (UniProt P25774). The assay is described as follows: Inhibition of Cathepsin S at 1 umol/L for 2 mins by spectrofluorometry. In short, it runs like this: as §2

Sequence of Cathepsin S (Homo sapiens) (P25774 115-331 limits assumed): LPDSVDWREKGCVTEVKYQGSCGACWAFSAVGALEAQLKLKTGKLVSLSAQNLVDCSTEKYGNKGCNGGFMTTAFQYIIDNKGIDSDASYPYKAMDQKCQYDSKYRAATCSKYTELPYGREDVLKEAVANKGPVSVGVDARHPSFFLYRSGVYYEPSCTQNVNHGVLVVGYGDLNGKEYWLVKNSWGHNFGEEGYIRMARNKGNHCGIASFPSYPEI

In the case of `CCCC[Se](Cl)(Cl)c1ccccc1[C@@H](C)OC`, the Activity in assay [1] came to 900 mol/L/s; in assay [2] it was 1200.

Turning to `CCCC[Se](Br)(Br)c1ccccc1COC`, the Activity came to 3400 mol/L/s in assay [1] and 4000 in assay [2].

Turning to `CCCC[Se](Br)(Br)c1ccccc1[C@H](C)OC`, the results for the Activity in assay [1] and in assay [2] were 2200 mol/L/s and 2900, respectively.

For `CCCC[Se](Cl)(Cl)c1ccccc1[C@H](C)OC`, the values for the Activity in assay [1] and in assay [2] were 1000 mol/L/s and 1500, respectively.

In the case of `CCCC[Te](Br)(Br)c1ccccc1[C@H](C)OC`, the figures for the inhibition in assay [3] and in assay [4] were 90% and over 90%, respectively. Besides, the Activity in assay [1] amounted to 7400 mol/L/s; in assay [2], 4900.

For the molecule `CCCC[Te](Cl)(Cl)c1ccccc1[C@H](C)OC`, the inhibition in assay [3] was 90%; in assay [4], 85%. Besides, the Activity in assay [1] came to 2400 mol/L/s; in assay [2] it was 1800.

For the molecule `CCCC[Te](Br)(Br)c1ccccc1[C@@H](C)OC`, the inhibition in assay [3] is 90%; in assay [4], over 90%. Besides, the Activity in assay [1] stood at 3900 mol/L/s; in assay [2] it was 2500.

Turning to `CCCC[Se](Cl)(Cl)c1ccccc1COC`, the Activity was 500 mol/L/s in assay [1] and 1500 in assay [2].

`CCCC[Te](Cl)(Cl)c1ccccc1[C@@H](C)OC`: the inhibition in assay [3] was found to be 90%; in assay [4], 85%. Besides, the values for the Activity in assay [1] and in assay [2] were 2500 mol/L/s and 1800, respectively.

As for `CCCC[Se](Br)(Br)c1ccccc1[C@@H](C)OC`, the values for the Activity in assay [1] and in assay [2] were 1000 mol/L/s and 2200, respectively.

Take `CCCC[Te](Cl)(Cl)c1ccccc1COC`: the inhibition is 90% in assay [3] and 85% in assay [4]. Moreover, the Activity was found to be 11600 mol/L/s in assay [1] and 1300 in assay [2].

Turning to `CCCC[Te](Br)(Br)c1ccccc1COC`, the inhibition in assay [3] came to 90%; in assay [4], 96%. In addition, the Activity in assay [1] was 26400 mol/L/s; in assay [2], 4400.

These data come from ChEMBL document CHEMBL1681765, “Structure-activity relationships of hypervalent organochalcogenanes as inhibitors of cysteine cathepsins V and S” (Bioorg Med Chem, 2011).
